Source: PubChem BioAssay (Sanford-Burnham Center for Chemical Genomics)
Apaf1 activ – activators of human Apaf-1 apoptosome; O14727; Apaf-1 apoptosome caspase-3 activation, DEVD-Rh110 fluorescence; hits give low values; activity change, negative = activation, % at 20 µM; 330,000 compounds, 0.31% hits; AID 489031;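 active = activity change at or below -40% at 20 µM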
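Schedule: 30 min preincubation, 50 min reaction, room temperature / System: biochemical Apaf-1 apoptosome reconstitution / Medium: 20 mM HEPES pH 7.5 with CHAPS, BSA / Evaluation: Caspase-3 cleavage activity downstream of Apaf-1 activation / Detection: Caspase-3-released Rh110 fluorescence, 540 nm emission, 480 nm excitation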
Rh110 interf act – counter-screen for Apaf-1 activators: fluorescence interference; fluorescence interference (activity change), % at 20 µM, hits read low; AID 504616; Rh110 fluorescence interference, quenched caspase reaction, Ex480/Em540; shares compounds with Apaf1 activ; 980 tested, under 10 active;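 active = mean activity change at or below -40% when tested at 20 µM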
Apaf-1 act conf2 – confirmation of human Apaf-1 activators; shares compounds with Apaf1 activ; reconstituted apoptosome caspase-3 activity, DEVD-Rh110 fluorescence; hits give low values; activity change, negative = activation, % at 20 µM; 980 compounds, 5% hits; AID 504617;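 active = mean activity change at or below -40%, meaning activation of 40% or more, at 20 µM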
* hit, by the source's call; . = not tested or not shown; + = active, no number. These entries were drawn from the full list.

SMILES | Apaf1 activ | Rh110 interf act | Apaf-1 act conf2
COc1cccc(NC(=O)C(Sc2nnc(Nc3ccccc3C)s2)c2ccccc2)c1 (configuration not stated) | -276* | 16 | 6
COC(=O)CCC(=O)OC1(C)C(=O)C=C2C=C(C3CC3)N(CCc3ccccn3)C=C2C1=O (configuration not stated) | 53 | . | .
CCOC(=O)c1cnn(-c2c(Cc3ccccc3)c(C)nc3c(-c4ccccc4)c(C)nn23)c1N | 62 | . | .
CCc1ccc(OCC(=O)N/N=C2\CC(=O)c3ccccc32)cc1 | 84 | . | .
COC/C=C/C1=CC2=CC(=O)C(C)(OC(=O)c3cnc4ccccc4n3)C(=O)C2=CN1CC(C)C (configuration not stated) | 41 | . | .
CC(=O)Nc1ccc(CN2CCc3c([nH]c4ccccc34)C2C(C)(C)C)cc1 (configuration not stated) | -55* | 9 | 15
Cc1c(O)cccc1C(=O)N[C@@H](CSc1ccccc1)[C@H](O)CN1C[C@H]2CCCC[C@H]2C[C@H]1C(=O)NC(C)(C)C | 30 | . | .
c1ccc([C@H]2CNCCN2CCc2cccc3ccccc23)cc1 | 55 | . | .
CCOCCCNC1=C(Cl)C(=O)c2ccccc2C1=O | 48 | . | .
C#CCOCCOCCOCCNc1nc(N2CCN(C(=O)[C@H](CCCCN)n3cc(CN)nn3)CC2)nc(N2CCN(C(=O)[C@H](CCCCN)n3cc(CN)nn3)CC2)n1 | 44 | . | .
CCN(CC)C(=O)N1CCN(S(=O)(=O)c2ccccc2)CC1 | -81* | -2 | 11
O=C(NCCOc1nc(N2CCCCC2)nc(N2CCCCC2)n1)Nc1ccccc1 | 41 | . | .
Cc1cc(C)cc(Oc2coc3cc(OC(=O)c4cccs4)ccc3c2=O)c1 | -560* | 10 | 12
CSc1ccccc1NC(=O)c1cc(S(=O)(=O)N(C)C)ccc1N1CCCC1 | 52 | . | .
c1ccc(C2(CN3CCNC[C@H]3Cc3cccc4ccccc34)CC2)cc1 | 53 | . | .
Cc1ccccc1Oc1ncnc2oc(-c3ccccc3)cc12 | -75* | -6 | 11
COC(=O)c1ccccc1-c1c2ccc(=N)cc-2oc2cc(N)ccc12 | -332* | + | -82*
CC[C@H](C)[C@@H](C(=O)NCCCCCCCCCCC(=O)N1CCN(C(=O)OC(C)(C)C)CC1)n1cc(CCCCN=C(NC(=O)OC(C)(C)C)NC(=O)OC(C)(C)C)nn1 | 56 | . | .
Cc1ccc(OCC(=O)N(Cc2nnc(-c3ccccc3Cl)o2)C2CC2)cc1C | 56 | . | .
C=CCNc1oc(-c2ccc(OCC)cc2)nc1C#N | -52* | 12 | 15
CN(C)CCCNC(=O)C[C@H]1C[C@H](C(=O)N2CCOCC2)[C@@]2(CCC3CCCC3)c3[nH]c4cc(-c5ccco5)ccc4c3CCN2C1=O | 67 | . | .
COc1ccc(C(=O)c2ccc3oc(-c4ccc(OC)cc4)c(C#CCCO)c3c2)cc1 | -65* | 10 | -16
CCN1CCN(c2ccc(S(=O)(=O)N3CCCCC3)cc2NC(=O)COc2ccc(Cl)c(C)c2)CC1 | 45 | . | .
O=[N+]([O-])c1c(Nc2ccccn2)cc(Cl)c2nonc12 | 91 | . | .
COc1ccc(S(=O)(=O)N/N=C\c2ccc3c(c2)OCO3)c(OC)c1 | -120* | 0 | 6
SMILES | Apaf1 activ | Rh110 interf act | Apaf-1 act conf2
CCC(CO)Oc1cc(NCc2cccc(Cl)c2)c2ncn(C(C)C)c2c1 (configuration not stated) | 73 | . | .
C=CCn1c(N)c(C(=O)OC(C)(C)C)c2nc3ccccc3nc21 | 67 | . | .
COc1ccc2c(c1)CC/C(=C\Nc1ccc3c(c1)OCO3)C2=O | 78 | . | .
COc1ccc(C(C)(C)C)cc1NC(=O)CNc1cccc2ccccc12 | 44 | . | .
NC1=NC[C@H](Cc2ccccc2)N1CCCCC1CCCCC1 | 67 | . | .
Cc1c(N=Cc2cccs2)c(=O)n(-c2ccccc2)n1C | -182* | 1 | 8
COc1ccc(/C=C2/C(=O)N(c3cccc(F)c3)N=C2C)c(OC)c1 | 90 | . | .
C#CCOCCOCCOCCNc1nc(N2CCN(C(=O)CCCCCCCCCCNC(=O)[C@@H](CCSC)n3cc(CCO)nn3)CC2)nc(N2CCN(C(=O)CCCCCCCCCCNC(=O)[C@H](CCC(=O)O)n3cc(CCCCCN)nn3)CC2)n1 | 62 | . | .
C=C(C)C(=O)Nc1ccc(OC(F)(F)C(F)F)c(NC(=O)C(=C)C)c1 | -85* | 4 | -21
CNC[C@H](Cc1ccccc1)NC[C@@H](Cc1cccc2ccccc12)NCCc1ccc(C)cc1 | 48 | . | .
CCC(C)(C)c1ccc(OCCCC[n+]2ccccc2)c(C(C)(C)CC)c1 | 51 | . | .
CC(C)OP(=O)(OC(C)C)C(Nc1ccccn1)c1ccc(F)cc1 (configuration not stated) | 55 | . | .
CCCCNC1=CC(=O)C(=O)c2ccccc21 | 96 | . | .
Oc1ccc(Br)cc1CNc1cccc2cccnc12 | 90 | . | .
COc1ccc(NC(=O)CCCCCN2C(=O)c3cccc([N+](=O)[O-])c3C2=O)c(OC)c1 | 41 | . | .
CC(=O)[C@]1(O)Cc2c(O)c3c(c(O)c2[C@@H](O[C@H]2C[C@H](N)[C@H](O)[C@H](C)O2)C1)C(=O)c1ccccc1C3=O | 47 | . | .
COc1ccc(C(=O)/C=C/Nc2cc(C)ccn2)cc1 | -165* | -3 | 16
Fc1ccccc1Nc1nc(-c2ccncc2)nc2ccccc12 | -321* | 2 | 8
CC(C)NC(=O)C1CCN(S(=O)(=O)c2ccc(N3CCCC3=O)cc2)CC1 | -332* | -3 | 2
N#Cc1c(N)n(CCNC(=O)c2ccc(Cl)cc2)c2nc3ccccc3nc12 | 67 | . | .
Cn1c(=O)[nH]c(=O)c2c1nc(Br)n2CC(O)COc1ccccc1 (configuration not stated) | -50* | -3 | 13
COc1ccc(N2CCN(Cc3nc4scc(-c5ccccc5)c4c(=O)[nH]3)CC2)cc1 | 44 | . | .
Cc1ccc(NC(=O)CN2C(=O)S/C(=C/c3ccc(-c4cc(C(=O)O)ccc4C)o3)C2=O)cc1C | 42 | . | .
CC(C)C[C@H](NC(=O)c1nc[nH]c1C(=O)N[C@@H](CCCCN)C(=O)OC(C)(C)C)C(=O)OC(C)(C)C | 43 | . | .
COc1ccc2c(c1)Cc1sc(NC(=O)c3cccnc3)nc1-2 | 89 | . | .
Cc1c(Cl)cnc(NC(=O)COC(=O)c2ccc([N+](=O)[O-])s2)c1Cl | 40 | . | .
COc1ccc(CN=Cc2[nH]c3ccc(Br)c(Cl)c3c2O)cc1 | 45 | . | .
C/C=N/NC(=O)c1cc(Br)ccc1O | 57 | . | .
COc1ccc(C2CC(=O)N3CN(c4ccc(C)c(Cl)c4)CSC3=C2C#N)cc1 (configuration not stated) | 47 | . | .
CN1CCc2cccc3c2[C@@H]1Cc1ccc(O)c(O)c1-3 | 50 | . | .
